Published values pooled from the literature.
Each line is one published result; the experiments were not run side by side.
Target: Cannabinoid receptor 2 (CNR2, Homo sapiens, UniProt P34972)
Effect on: ligand displacement
Technique: radioligand

Compound	setting	Ki [nM]
CCCc1cc(O)c2c(c1)OC(C)(C)c1ccc(C)cc1-2	cell membranes	4780
CCCC(C)(C)c1ccc2c(c1)OC(C)(C)[C@@H]1CC=C(C)C[C@@H]21	cell membranes	34.9
CCCCCc1cc(O)c(C/C=C(\C)CCC=C(C)C)c(O)c1C(=O)O	cell membranes	> 10000
CCOC(=O)C(CC)(CCCSC)NC(=O)c1ccc(C2CC2)c(Cc2ccc(F)cc2)n1 (stereo not drawn)	cell membranes	1.3
Cc1c(C(=O)Nc2ccc(C(F)(F)F)cn2)nc(-c2ccc(Cl)cc2Cl)n1-c1ccc(OS(=O)(=O)CCC(F)(F)F)cc1	cell membranes	4.9
CCOC(=O)C(CC)(CCCSCCOCCOCCOCCNC(=O)OC(C)(C)C)NC(=O)c1ccc(C2CC2)c(Cc2ccc(F)cc2)n1 (stereo not drawn)	cell membranes	138
CC/C(=C(\c1ccc(O)cc1)c1ccc(OCCN(C)C)cc1)c1ccccc1	cell membranes	900
CCOC(=O)[C@](CC)(CCC[S+]([O-])CCOCCOCCNC(=O)OC(C)(C)C)NC(=O)c1ccc(C2CC2)c(Cc2ccc(F)cc2)n1 (stereo partly drawn)	cell membranes	29
CCCc1cc(O)c2c(c1)OC(C)(C)[C@@H]1CCC(C)=C[C@@H]21	cell membranes	105
CCCCCn1c2ccccc2c2cc(C(=O)N3CCN(CC(=O)NC(C)(C)C)CC3)ccc21	–	2000
Cc1nc([C@@](C)(CC2CC2)NC(=O)c2cc(OCC(F)(F)F)c(C3CC3)cn2)no1	cell membranes	76
CCCCCc1cc(O)c2c(c1)OC(C)(C)c1ccc(C)cc1-2	cell membranes	73
CCCCCn1cc(C(=O)C2C(C)(C)C2(C)C)c2ccccc21	cell membranes	4.51
CCCCCc1cc(O)c(C/C=C(\C)CCC2OC2(C)C)c(O)c1 (stereo not drawn)	cell membranes	4720
NC(=O)[C@@H]1CC(F)(F)CN1C(=O)c1ccc(N2CC(F)(F)C2)c(OCC2CC2)n1	cell membranes	40
